Screening data as filed in PubChem BioAssay.
RGS16-Gao = modulators of RGS16 binding to Galphao, primary screen, biochemical, human proteins, multiplexed bead flow cytometry; Regulator of G-protein signaling 16 (Homo sapiens) + Guanine nucleotide-binding protein …; bead-based flow cytometry RGS16-Galphao binding, fluorescence; actives lie on both sides; binding response (% of control), % at 10 µM; actives 0.38% (n = 220,000);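 also: Galphao activated by GDP with aluminum fluoride before binding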
RGS8-Gao = RGS8-Galphao binding modulators, primary screen, biochemical, multiplexed bead flow cytometry; actives lie on both sides; response (percent of control binding), % at 10 µM; Guanine nucleotide-binding protein G(o) subunit alpha (Homo sapiens), P09471; actives 0.34% (n = 220,000); in the data active = response below about 60% or above about 140%; inactive = in between;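 also: Galphao activated as the GDP aluminium fluoride complex binding bead-coupled RGS8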
ABCG2 block = ABCG2 efflux pump inhibitors, primary screen, multiplex with ABCB1, IgMXP3 cells, flow cytometry | inhibition, % at 6.6 µM | actives 0.1% (n = 190,000) | AID 1325, 2008 | JC-1 efflux;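 active = inhibition above 80%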
Target sequence (Q9UNQ0 whole entry, looked up): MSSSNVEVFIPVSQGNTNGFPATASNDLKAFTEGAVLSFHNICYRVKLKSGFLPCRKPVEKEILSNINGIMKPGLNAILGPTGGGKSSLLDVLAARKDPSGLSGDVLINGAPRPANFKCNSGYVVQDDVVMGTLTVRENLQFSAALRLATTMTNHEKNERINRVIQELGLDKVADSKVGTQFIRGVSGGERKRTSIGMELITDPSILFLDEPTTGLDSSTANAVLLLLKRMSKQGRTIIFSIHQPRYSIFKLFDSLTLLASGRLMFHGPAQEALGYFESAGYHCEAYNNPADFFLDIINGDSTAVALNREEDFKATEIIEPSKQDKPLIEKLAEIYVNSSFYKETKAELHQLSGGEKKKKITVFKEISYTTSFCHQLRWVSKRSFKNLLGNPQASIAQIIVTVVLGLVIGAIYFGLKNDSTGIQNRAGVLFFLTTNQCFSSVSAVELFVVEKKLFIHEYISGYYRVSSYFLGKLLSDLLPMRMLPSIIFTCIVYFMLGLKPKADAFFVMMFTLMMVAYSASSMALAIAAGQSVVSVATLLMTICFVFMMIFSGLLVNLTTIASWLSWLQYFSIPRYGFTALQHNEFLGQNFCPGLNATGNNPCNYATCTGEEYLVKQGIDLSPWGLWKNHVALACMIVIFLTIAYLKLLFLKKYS
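Assay system – ABCG2 IgMXP3 and barcoded ABCB1 CCRF-Adr cell mix · Input – 3 million cells/mL in well · Reagent – JC-1 fluorescent substrate · Compound – single test compound dose, 6.6 µM final · Timing – 10 min exposure at 25 °C with rotation, no wash · Detection – flow cytometry of retained JC-1 fluorescence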
ABCB1 block = ABCB1 efflux pump inhibitors, primary screen, cell-based, multiplex, flow cytometry, ABCG2 counter-screen. AID 1326, 2008. ATP-dependent translocase ABCB1 (Homo sapiens), P08183. CCRF-Adr cells, JC-1 efflux. actives 0.067% (n = 190,000). inhibition, % at 6.6 µM; in the data active = inhibition above about 40%;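 also: higher value means more JC-1 retained so stronger ABCB1 efflux block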
RGS4-Gao reg = modulators of RGS4 binding to Galphao, primary screen, biochemical, multiplexed bead flow cytometry | binding response (% of control), % at 10 µM | actives lie on both sides | actives 0.33% (n = 220,000) | Guanine nucleotide-binding protein G(o) subunit alpha (Homo sapiens), P09471; in the data active = binding response below about 49% or above about 150%; inactive = in between;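 also: fluorescent Galphao activated with aluminum fluoride binding bead-coupled RGS4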
RGS7-Gao = RGS7-Galphao binding modulators, primary screen, biochemical, multiplexed bead flow cytometry. actives lie on both sides. Guanine nucleotide-binding protein G(o) subunit alpha (Homo sapiens), P09471. binding response (% of control), % at 10 µM. actives 0.35% (n = 220,000); in the data active = binding response below about 49% or above about 150%; inconclusive = no clear call, values can overlap the other calls; inactive = in between;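 also: fluorescent Galphao held in activated GDP-AlF4 state binding bead-coupled RGS7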
RGS4-Gao HTS = modulators of RGS–Galpha-o binding, primary screen, biochemical, multiplexed beads, flow cytometry, RGS4/7/8/16/19; shares compounds with RGS16-Gao; multiplexed bead flow cytometry; RGS4–Galpha-o binding response, % at 10 µM; actives 99% (n = 1,600); AID 1504, 2009;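 also: fluorescently labeled Galpha-o bound to GDP with aluminium fluoride binding biotinylated RGS beads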
Biotin-avidin = disruption of biotin probe capture by avidin, counter-screen for RGS protein interaction modulators, biochemical, flow cytometry, bead-based; shares compounds with RGS16-Gao; streptavidin beads, fluorescein-biotin binding; inhibition, % at 10 µM; 1,700 tested, under 10 active;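 active = inhibition above 50%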;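 also: median green fluorescence of gated singlet beads compared with DMSO control wells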
RGS8-Gao single = RGS8-Galphao binding modulators, confirmation, biochemical, multiplexed bead flow cytometry, single concentration. shares compounds with RGS16-Gao. bead-based flow cytometry RGS8-Galphao binding, fluorescence; actives lie on both sides. binding response (% of control), % at 10 µM. actives 3% (n = 1,700); in the data active = binding response below about 72% or above about 130%; inactive = in between;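 also: Galphao activated as GDP AlF4 complex before binding bead RGS8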
RGS7-Gao single = RGS7-Galphao binding modulators, confirmation, biochemical, multiplexed bead flow cytometry, single concentration. shares compounds with RGS16-Gao. bead-based flow cytometry RGS7-Galphao binding; actives lie on both sides. response (percent of control binding), % at 10 µM. actives 7.8% (n = 1,700). AID 1837, 2009; in the data active = response below about 75% or above about 130%; inactive = in between;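 also: fluorescent Galphao activated with GDP and aluminum fluoride binding bead-coupled RGS7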
RGS16-Gao conf = modulators of RGS16-Galphao protein binding, confirmation, biochemical, single concentration, multiplexed bead flow cytometry; actives 4% (n = 1,700); shares compounds with RGS16-Gao; bead-based flow cytometry; actives lie on both sides; response (% of control binding), % at 10 µM; in the data active = response below about 74% or above about 130%; inactive = in between;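 also: Galphao activated as the GDP aluminium fluoride complex binding bead-coupled RGS16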
RGS4-Gao confirm = modulators of RGS4-Galphao protein binding, confirmation, biochemical, single concentration, multiplexed bead flow cytometry; actives lie on both sides; shares compounds with RGS16-Gao; AID 1840, 2009; binding response (% of control), % at 10 µM; actives 4% (n = 1,700); in the data active = binding response below about 74% or above about 130%; inactive = in between
RGS19-Gao conf = regulators of RGS19-Galphao binding, confirmation, biochemical, single point, multiplexed bead flow cytometry | AID 1841, 2009 | actives 5% (n = 1,700) | response (percent of control binding), % at 10 µM | bead-based flow cytometry RGS19-Galphao binding; actives lie on both sides | shares compounds with RGS16-Gao; in the data active = response below about 50% or above about 160%; inactive = in between
A number is an active result; [ ] = dose if it differs, or a comment. Compounds with a hit are over-represented: about 0.83% of the library has one in this group of screens. Unless noted, no rule for the calls is given here.

What do the screens show for `CC(C)C(NC(=O)c1ccccc1F)C(=O)Nc1nccs1` (stereo not given)?
RGS16-Gao: inactive; RGS8-Gao: inactive; ABCG2 block: inactive; ABCB1 block: inactive; RGS4-Gao reg: inactive; RGS7-Gao: inactive

What do the screens show for `COC(=O)c1ccccc1NC(=O)c1ccc2c(c1)OCCO2`?
RGS16-Gao: 231[activator]; RGS8-Gao: inactive; ABCG2 block: inactive; ABCB1 block: inactive; RGS4-Gao reg: inactive; RGS7-Gao: inactive; RGS4-Gao HTS: 134; Biotin-avidin: inactive; RGS8-Gao single: inactive; RGS7-Gao single: inactive; RGS16-Gao conf: inactive; RGS4-Gao confirm: inactive; RGS19-Gao conf: inactive

What do the screens show for `CCn1c(O)c(/C=N/N=C/c2ccccc2)c2ccc(C3=NNC(=O)CC3)cc21`?
ABCG2 block: inactive; ABCB1 block: inactive; Biotin-avidin: inactive; RGS8-Gao single: inactive; RGS7-Gao single: inactive; RGS16-Gao conf: inactive; RGS4-Gao confirm: inactive; RGS19-Gao conf: inactive

What do the screens show for `C1CCN(c2c3c(nc4nnnn24)CCCC3)CC1`?
RGS16-Gao: inactive; RGS8-Gao: inactive; ABCG2 block: inactive; ABCB1 block: inactive; RGS4-Gao reg: inactive; RGS7-Gao: inactive

How did O=C(Nc1cccc(C(F)(F)F)c1)Oc1ccc(Cl)c2cccnc12 do in these assays?
RGS16-Gao: inactive; RGS8-Gao: 54.6; RGS4-Gao reg: 26.2; RGS7-Gao: inconclusive; Biotin-avidin: inactive; RGS8-Gao single: inactive; RGS7-Gao single: inactive; RGS16-Gao conf: inactive; RGS4-Gao confirm: inactive; RGS19-Gao conf: inactive

Results for CC1CCc2nc(NC(=O)CCSc3ccccc3)sc2C1 (stereo not given) ?
RGS16-Gao: 20.3; RGS8-Gao: inactive; ABCG2 block: inactive; ABCB1 block: inactive; RGS4-Gao reg: inactive; RGS7-Gao: inactive; RGS4-Gao HTS: 78.7; Biotin-avidin: inactive; RGS8-Gao single: inactive; RGS7-Gao single: inactive; RGS16-Gao conf: inactive; RGS4-Gao confirm: inactive; RGS19-Gao conf: inactive

Results for CCC(C)[C@H](NC(=O)N1CCCCCC1)C(=O)OC (stereo not given in full) ?
RGS16-Gao: inactive; RGS8-Gao: inactive; RGS4-Gao reg: inactive; RGS7-Gao: inconclusive

What do the screens show for `Cc1cccc(C(=O)NC2CC(C)(C)NC(C)(C)C2)c1`?
RGS16-Gao: inactive; RGS8-Gao: inactive; ABCG2 block: inactive; ABCB1 block: inactive; RGS4-Gao reg: inactive; RGS7-Gao: 172[activator]; RGS4-Gao HTS: 101; Biotin-avidin: inactive; RGS8-Gao single: inactive; RGS7-Gao single: inactive; RGS16-Gao conf: inactive; RGS4-Gao confirm: inactive; RGS19-Gao conf: inactive

What do the screens show for `CCC1S/C(=N/N=C/c2ccco2)N(Cc2ccccc2)C1=O` (stereo not given)?
Biotin-avidin: inactive; RGS8-Gao single: inactive; RGS7-Gao single: inactive; RGS16-Gao conf: inactive; RGS4-Gao confirm: inactive; RGS19-Gao conf: inactive

How did CNC(=O)c1c(NC(=O)c2cccc(N3C(=O)CCC3=O)c2)sc2c1CCC2 do in these assays?
RGS16-Gao: -3.7; RGS8-Gao: 3.9; RGS4-Gao reg: -2.7; RGS7-Gao: inconclusive; Biotin-avidin: inactive; RGS8-Gao single: inactive; RGS7-Gao single: inactive; RGS16-Gao conf: inactive; RGS4-Gao confirm: inactive; RGS19-Gao conf: inactive

Results for O=C(CSc1nnnn1-c1ccccc1)Nc1ncc2c(n1)CC(c1ccco1)CC2=O (stereo not given) ?
RGS16-Gao: inactive; RGS8-Gao: 57; ABCG2 block: inactive; ABCB1 block: inactive; RGS4-Gao reg: 35; RGS7-Gao: 39; Biotin-avidin: inactive; RGS8-Gao single: inactive; RGS7-Gao single: inactive; RGS16-Gao conf: inactive; RGS4-Gao confirm: inactive; RGS19-Gao conf: inactive

What do the screens show for `CCSc1ccccc1C(=O)NCc1cccnc1`?
RGS16-Gao: inactive; RGS8-Gao: 59; ABCG2 block: inactive; ABCB1 block: inactive; RGS4-Gao reg: inactive; RGS7-Gao: inactive; RGS4-Gao HTS: 94; Biotin-avidin: inactive; RGS8-Gao single: inactive; RGS7-Gao single: 67; RGS16-Gao conf: inactive; RGS4-Gao confirm: 73; RGS19-Gao conf: inactive

What do the screens show for `CC1=CC2=NC(=O)/C(=C/c3cccs3)C(=N)N2O1`?
RGS16-Gao: inactive; RGS8-Gao: inactive; RGS4-Gao reg: inactive; RGS7-Gao: inconclusive

Results for CC(C)CC(NC(=O)C(CC(C)C)NC(=O)OC(C)(C)C)C(N)=O (stereo not given) ?
RGS16-Gao: inactive; RGS8-Gao: inactive; ABCG2 block: inactive; ABCB1 block: inactive; RGS4-Gao reg: inactive; RGS7-Gao: inactive

What do the screens show for `CCNc1ccc(N=Nc2c(C)n(C)n(-c3ccccc3)c2=O)cc1`?
RGS16-Gao: inactive; RGS8-Gao: inactive; ABCG2 block: inactive; ABCB1 block: inactive; RGS4-Gao reg: inactive; RGS7-Gao: inconclusive
